Source: PubChem BioAssay (several laboratories)
HCV NS3 hel inh = HCV NS3 helicase inhibition; NS3 helicase DNA unwinding, Cy5 molecular beacon fluorescence; inhibition, % at 10.9 µM; actives 0.56% (n = 290,000); AID 1800;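 active = inhibition above the mean of all tested compounds plus 3 SD, set per campaign, cut at about 35% in these data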;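 also: 0% = DMSO wells and 100% = thioflavine S control wells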
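System: Hepatitis C virus NS3 helicase domain fragment enzyme | Reagent: Annealed dual-labelled DNA beacon duplex, ATP-started | Compound dosing: 10.9 µM single point, 0.8% DMSO | Incubation: 1 h reaction at 25 °C, ATP-initiated | Technique: Cy5 fluorescence | Evaluation: Percent inhibition from t60/t0 fluorescence ratio | Benchmarks: Low DMSO, high thioflavine S at 110 µM | Replication: Singlicate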
DNA FID counter = displaces DNA intercalator in HCV helicase counter-screen; DNA fluorescent intercalator displacement, fluorescence; actives 0.17% (n = 290,000); inhibition, % at 7.9 µM; in the data active = inhibition above about 37%;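 also: 0% = vehicle and 100% = reference compound; higher means more ethidium bromide displaced from hairpin DNA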
MEKK3 PB1 HTS = raises or lowers MEK5 binding to the human MEKK3 PB1 domain | Q99759 | bead-based flow cytometry, Alexa488-MEK5 binding to MEKK3; actives lie on both sides; 0 = blocked by unlabeled MEK5, 100 = vehicle | binding response (% of control), % at 10 µM | actives 1.4% (n = 290,000) | AID 1529;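 active = binding response more than 3 SD above or below the average of its plate-row segment, actives on both sides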;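 also: Alexa488 bead fluorescence after subtracting the streptavidin-only scavenger bead signal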
Target sequence (Q99759 whole entry, looked up, the tested form may be a part): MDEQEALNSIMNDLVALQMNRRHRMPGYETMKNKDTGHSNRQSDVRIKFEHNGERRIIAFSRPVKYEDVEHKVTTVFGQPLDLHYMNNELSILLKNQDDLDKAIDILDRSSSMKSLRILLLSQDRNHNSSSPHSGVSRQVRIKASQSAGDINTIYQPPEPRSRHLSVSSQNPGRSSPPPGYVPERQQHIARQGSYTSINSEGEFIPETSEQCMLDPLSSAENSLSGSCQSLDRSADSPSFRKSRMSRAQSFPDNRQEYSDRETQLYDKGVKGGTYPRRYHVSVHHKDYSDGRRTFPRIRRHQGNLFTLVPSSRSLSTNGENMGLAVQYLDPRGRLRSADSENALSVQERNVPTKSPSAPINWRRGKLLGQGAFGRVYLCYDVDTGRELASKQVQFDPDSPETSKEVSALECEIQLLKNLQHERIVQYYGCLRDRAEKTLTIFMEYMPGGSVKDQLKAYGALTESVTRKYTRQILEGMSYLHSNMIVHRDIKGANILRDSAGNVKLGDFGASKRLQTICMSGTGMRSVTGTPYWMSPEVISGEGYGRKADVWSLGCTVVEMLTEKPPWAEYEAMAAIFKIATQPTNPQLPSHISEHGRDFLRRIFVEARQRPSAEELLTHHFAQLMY
MEKK2mut PB1 HTS = signal of MEK5 binding to mutant human MEKK2 PB1 domain. AID 1530. actives 0.35% (n = 290,000). percent response, % at 10 µM. bead flow cytometry, Alexa488-MEK5 binding to MEKK2 mutant; in the data active = percent response above about 24%, passing the limit was not always enough
T cruzi repl = T. cruzi replication inhibition; T. cruzi beta-gal in NIH3T3, luminescence, 90 h; inhibition, % (concentration not given with the values); actives 1.4% (n = 300,000);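 active = mean inhibition across valid replicates above about 55%, limit read from the data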;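 also: signal also drops with host cell toxicity which is not excluded here; 0% = plate median of DMSO wells and 100% = zero luminescence signal; higher percent means less beta-gal luminescence so fewer parasites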
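assay system = mouse NIH/3T3 fibroblasts infected with β-gal-expressing T. cruzi Tulahuen C4 | input = 5,000 NIH/3T3 host cells per well | buffer or medium = DMEM plus 2% FBS | timing = 3 h host attachment, then at least 90 h co-culture | measured by = GalScreen luminescence, 60 min | evaluation = luminescence reflecting intracellular parasite burden, expressed as percent inhibition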
MEKK2wt PB1 HTS = raises or lowers MEK5 binding to wildtype human MEKK2 PB1 domain; AID 1531; Q9Y2U5; binding response (% of control), % at 10 µM; actives 1.1% (n = 290,000); bead flow cytometry, Alexa488-MEK5 binding to MEKK2 WT; actives lie on both sides; in the data active = binding response below about 67% or above about 130%
MEKK2wt confirm = raises or lowers MEK5 binding to wildtype human MEKK2, retest; bead flow cytometry, Alexa488-MEK5 binding to MEKK2 WT; actives lie on both sides; shares compounds with MEKK3 PB1 HTS; binding response (% of control), % at 10 µM; actives 2.4% (n = 5,900); in the data active = binding response below about 16% or above about 210%; inactive = in between
MEKK2mut confirm = signal of MEK5 binding to mutant human MEKK2, retest. shares compounds with MEKK3 PB1 HTS. bead flow cytometry, Alexa488-MEK5 binding to MEKK2 mutant. percent response, % at 10 µM. actives 2% (n = 5,900); in the data active = percent response mostly above about 71%, no sharp cut-off; inactive = mostly below about 38%;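 also: higher means compound restores mutant binding toward wildtype level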
MEKK3 confirm = confirmation of inhibitors of MEK5 binding to human MEKK3; bead flow cytometry, Alexa488-MEK5 binding to MEKK3; hits give low values; binding response (% of control), % at 10 µM; actives 1.8% (n = 5,900); AID 1894; shares compounds with MEKK3 PB1 HTS;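 active = binding response below 72% of control, or above a set upper limit, though filed actives all read lower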;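 also: 100% = DMSO only wells and 0% = binding blocked by excess unlabeled MEK5; lower values mean stronger disruption of MEK5 binding to MEKK3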
* = called active by the depositor; / = no result shown; [ ] = remark or other dose. This is a sample that favours compounds with a hit; in the whole collection about 4.1% have one here.

SMILES	HCV NS3 hel inh	DNA FID counter	MEKK3 PB1 HTS	MEKK2mut PB1 HTS	T cruzi repl	MEKK2wt PB1 HTS	MEKK2wt confirm	MEKK2mut confirm	MEKK3 confirm
Cc1onc(-c2c(Cl)cccc2Cl)c1NC(=O)NN(C)C	6	-7	68	-30	-3	78	/	/	/
CS(=O)(=O)NN1C(=O)c2ccccc2NC1c1cc2ccccc2nc1Cl (stereo not drawn)	11	-6	132*	0	-3	108	83	-14	79
COc1ccccc1OCCCOc1c(Cl)cc(C)cc1Cl	-7	-1	134*	0	10	108	107	1	105
CNCCCC1c2ccccc2C=Cc2ccccc21	-22	14	113	10	6	107	/	/	/
O=C(Nc1nccs1)c1sc2ccccc2c1Cl	4	-3	97	0	6	105	/	/	/
COc1ccc(N2C(=O)c3cccc4cc(Br)cc(c34)C2=O)cc1	3	0	73*[inhibitor]	-18	-14	91	96	-3	97
COC(=O)C(C)NC(=O)c1ccc(C(C)(C)C)cc1 (stereo not drawn)	-4	-2	101	4	-14	119	/	/	/
Cc1ccc([N+](=O)[O-])cc1S(=O)(=O)Nc1ccccn1	3	4	103	1	-10	102	/	/	/
Cc1ncsc1CCOC(=O)C1C2CC3CC(C2)CC1C3 (stereo not drawn)	-5	-7	101	-2	24	98	/	/	/
Cc1nn(Cc2cccc(C(=O)Nn3cc([N+](=O)[O-])cn3)c2)c(C)c1[N+](=O)[O-]	1	4	128*	0	0	104	96	-12	97
O=C(CN1C(=O)NC2(CCCC2)C1=O)N1CCN(S(=O)(=O)c2cccc(C(F)(F)F)c2)CC1	/	/	/	/	-14	/	/	/	/
Cc1cccc(NC(=O)c2cc(Cl)ccc2[N+](=O)[O-])c1	-6	-2	147*	1	1	111	116	3	103
Cc1ccc(-c2ccc(SCC(=O)N3CCN(c4ccccc4)CC3)nn2)cc1	1	-1	138*	1	9	105	105	-3	102
CCc1ccc(Nc2n[n+](-c3ccccc3)c(-c3cc(OC)c(OC)cc3Br)s2)cc1	-18	-30	112	77*	18	194*	225*	75*	109
O=[N+]([O-])c1ccc(Cn2cc(-c3cccc(C(F)(F)F)c3)nn2)cc1	31	-3	104	1	13	103	/	/	/
Cc1ccccc1N(CC(=O)NCc1ccc2c(c1)OCO2)C(=O)CCC(=O)Nc1ccccn1	12	1	76*[inhibitor]	-11	-1	86	100	-6	101
O=C(NC1CCN(Cc2ccccc2)CC1)c1ccc(Cn2c(=S)[nH]c3ccc(N4CCOCC4)cc3c2=O)cc1	-57	19	110	26	60*	154*	162	39	104
Cc1oc2c(CN3CCOCC3)c(O)ccc2c(=O)c1-c1ccc(Cl)cc1	-5	-6	38*[inhibitor]	-16	-4	44*[inhibitor]	107	7	101
CCN(CC)c1ccc2cc(-c3nnc(-c4ccc(Br)cc4)o3)c(=O)oc2c1	-2	-3	/	/	/	/	/	/	/
CC(C)c1ccc(N2C(=O)CC(NNC(=O)c3cccnc3)C2=O)cc1 (stereo not drawn)	17	-7	90	-6	-10	93	/	/	/
CCCC(C(=O)Nc1cccc(S(=O)(=O)N2CCCC2)c1)c1ccccc1 (stereo not drawn)	/	/	/	/	12	/	/	/	/
C=CCOc1ccc(-c2n[nH]c(=S)o2)cc1	1	-2	131*	0	/	112	94	-2	98
CC(C)CCNC(=O)NC(=O)COC(=O)CNC(=O)C1CCCCC1	0	-19	101	2	-15	104	/	/	/
O=C(COC(=O)CSc1nnc(-c2ccc(Cl)cc2)o1)NCc1ccc2c(c1)OCO2	-6	-13	81*[inhibitor]	-12	-11	85	102	-2	102
O=C(Cc1cccs1)N/N=C/C=C/c1ccccc1	1	-4	129*	0	1	104	104	0	104
SMILES	HCV NS3 hel inh	DNA FID counter	MEKK3 PB1 HTS	MEKK2mut PB1 HTS	T cruzi repl	MEKK2wt PB1 HTS	MEKK2wt confirm	MEKK2mut confirm	MEKK3 confirm
CCOC(=O)c1nc(C)sc1-c1ccnn1S(=O)(=O)c1cccc(Cl)c1	-9	-33	102	-2	/	94	/	/	/
COc1ccc(NC2CCCN(C(=O)C3=NN(C)C(=O)CC3)C2)cc1OC (stereo not drawn)	0	-10	107	3	-6	105	/	/	/
Oc1ccc(Cl)cc1C=NCCc1ccccc1	-7	-2	129*	0	-21	100	101	-2	96
COc1ccc(C2C3=C(CC(C)(C)CC3=O)Nc3c2c(=O)n(C)c(=O)n3C)cc1OC (stereo not drawn)	15	-17	128*	1	-6	119	108	1	104
COc1ccc(OCc2cc(C(=O)NCc3nc(C)cs3)no2)c(Cl)c1	-4	-29	105	7	7	107	/	/	/
Cc1sc(NC(=O)c2ccco2)c(C(Nc2ccccn2)c2ccccc2)c1C (stereo not drawn)	-10	-3	104	10	-10	100	/	/	/
CCCCc1nnc(NC(=O)CSc2nc(O)c(-c3ccccc3)c(=O)[nH]2)s1	-1	-13	117	533*	4	/	102	0	103
Cc1c(CN(C)C)c2c(n1Cc1ccccc1)C(=O)c1ccc(Br)cc1-2	-29	25	89	17	21	139*	133	21	108
COc1cccc(NC(=O)CN(c2cccc(C(F)(F)F)c2)S(C)(=O)=O)c1	-10	-12	80*[inhibitor]	-4	-5	81	101	2	100
Cc1csc2c(NCCCN3CCOCC3)ncnc12	0	-2	137*	27	-3	136	104	3	104
COc1ccccc1CCn1cnc2c3cc(C)ccc3n(C)c2c1=O	-8	-4	2.0*[inhibitor]	-16	7	2.0*[inhibitor]	104	3	103
CCOc1ccccc1N(CC(=O)NC1CCCC1)C(=O)CCCC(=O)Nc1ccccn1	-5	-25	2.0*[inhibitor]	-39	5	2.0*[inhibitor]	95	-3	98
CC(C)(C)OC(=O)NN1CC(=O)N2Cc3[nH]c4ccccc4c3C[C@H]2C1=O	2	-24	98	4	-7	101	/	/	/
